Data set [1] addresses Collagenase 3 (Homo sapiens, UniProt P45452). The data set can be described thus: Inhibition of MMP13 using (7-methoxycoumarin-4-yl)acetyl-Pro-Leu-Gly-Leu-(3-(2,4-dinitrophenyl)-L-2,3-diaminopropionyl)Ala-Arg-NH2 as substrate incubated for 30 mins prior to substrate addition measured for 10 mins by fluorometry.
For data set [2], the target named is Neutrophil collagenase (Homo sapiens, UniProt P22894). The data set can be described thus: Inhibition of MMP8 using (7-methoxycoumarin-4-yl)acetyl-Pro-Leu-Gly-Leu-(3-(2,4-dinitrophenyl)-L-2,3-diaminopropionyl)Ala-Arg-NH2 as substrate incubated for 30 mins prior to substrate addition measured for 10 mins by fluorometry. The method, boiled down: (§1)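 Activated MMP-8 or MMP-9 (2 nM) was preincubated with inhibitor (10 pM–1 mM) in 50 mM Tris-HCl pH 7.5 with 0.2 M NaCl, 5 mM CaCl2, 20 μM ZnSO4 and 0.05% Brij 35 at 37 °C for 30 min. Fluorogenic substrate (10 μL of 50 μM into 90 μL) was then added. Rates from the first 10 min were plotted against inhibitor concentration, and values are the mean of three experiments.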

In data set [3] the target is Matrix metalloproteinase-9 (Homo sapiens, UniProt P14780). The data set can be described thus: Inhibition of MMP9 using (7-methoxycoumarin-4-yl)acetyl-Pro-Leu-Gly-Leu-(3-(2,4-dinitrophenyl)-L-2,3-diaminopropionyl)Ala-Arg-NH2 as substrate incubated for 30 mins prior to substrate addition measured for 10 mins by fluorometry. The essentials: as §1
Data set [4] deals with 72 kDa type IV collagenase (Homo sapiens, UniProt P08253). The data set can be described thus: Inhibition of MMP2 using (7-methoxycoumarin-4-yl)acetyl-Pro-Leu-Gly-Leu-(3-(2,4-dinitrophenyl)-L-2,3-diaminopropionyl)Ala-Arg-NH2 as substrate incubated for 30 mins prior to substrate addition measured for 10 mins by fluorometry.
Data set [5] has as its system Liver. Nature of the data set: Tmax in C57/Bl6 mouse liver at 250 kBq/g bodyweight, iv administered as bolus dose by PET scanning. The class given is ADME, organism-based. The conditions noted are these: in vivo. The method, boiled down:
(§2)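 Adult C57/Bl6 mice given the 18F tracer by intravenous injection. List-mode PET data acquired for 120 min on a high-resolution small-animal scanner and reconstructed into dynamic frames iteratively. Organ volumes of interest were drawn on co-registered CT. Uptake is counts per mL in the VOI divided by total counts in the mouse ×100 (% ID/mL).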

Data set [6] relates to Liver. Nature of the data set: Half life in C57/Bl6 mouse liver at 250 kBq/g bodyweight, iv administered as bolus dose by PET scanning. The class given is ADME, organism-based. The conditions noted are these: in vivo. The essentials:
as §2

The test system of data set [7] is Kidney. Nature of the data set: Half life in C57/Bl6 mouse kidney at 250 kBq/g bodyweight, iv administered as bolus dose by PET scanning. Format: ADME, organism-based. The conditions noted are these: in vivo. The essentials:
as §2

For data set [8], the system named is Kidney. Nature of the data set: Tmax in C57/Bl6 mouse kidney at 250 kBq/g bodyweight, iv administered as bolus dose by PET scanning. The class given is ADME, organism-based. The conditions noted are these: in vivo. The essentials: as §2

Chain of Matrix metalloproteinase-9 (P14780 whole entry): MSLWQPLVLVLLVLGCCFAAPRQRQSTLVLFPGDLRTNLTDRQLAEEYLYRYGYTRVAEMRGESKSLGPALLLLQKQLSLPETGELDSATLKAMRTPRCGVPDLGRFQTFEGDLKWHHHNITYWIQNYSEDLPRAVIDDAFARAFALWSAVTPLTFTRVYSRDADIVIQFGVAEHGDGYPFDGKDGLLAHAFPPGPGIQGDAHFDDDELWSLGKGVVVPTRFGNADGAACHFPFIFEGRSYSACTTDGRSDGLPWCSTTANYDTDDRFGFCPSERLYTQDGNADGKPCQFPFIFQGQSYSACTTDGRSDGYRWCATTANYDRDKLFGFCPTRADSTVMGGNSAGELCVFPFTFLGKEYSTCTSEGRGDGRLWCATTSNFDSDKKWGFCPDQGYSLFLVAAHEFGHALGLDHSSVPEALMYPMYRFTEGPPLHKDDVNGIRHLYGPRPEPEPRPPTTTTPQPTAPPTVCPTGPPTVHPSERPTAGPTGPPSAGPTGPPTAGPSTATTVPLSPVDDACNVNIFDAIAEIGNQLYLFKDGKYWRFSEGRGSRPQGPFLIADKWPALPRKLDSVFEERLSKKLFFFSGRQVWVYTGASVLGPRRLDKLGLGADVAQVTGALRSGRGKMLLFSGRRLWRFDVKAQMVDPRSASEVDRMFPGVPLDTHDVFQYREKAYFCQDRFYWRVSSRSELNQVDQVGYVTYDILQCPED
Chain of Neutrophil collagenase (P22894 whole entry): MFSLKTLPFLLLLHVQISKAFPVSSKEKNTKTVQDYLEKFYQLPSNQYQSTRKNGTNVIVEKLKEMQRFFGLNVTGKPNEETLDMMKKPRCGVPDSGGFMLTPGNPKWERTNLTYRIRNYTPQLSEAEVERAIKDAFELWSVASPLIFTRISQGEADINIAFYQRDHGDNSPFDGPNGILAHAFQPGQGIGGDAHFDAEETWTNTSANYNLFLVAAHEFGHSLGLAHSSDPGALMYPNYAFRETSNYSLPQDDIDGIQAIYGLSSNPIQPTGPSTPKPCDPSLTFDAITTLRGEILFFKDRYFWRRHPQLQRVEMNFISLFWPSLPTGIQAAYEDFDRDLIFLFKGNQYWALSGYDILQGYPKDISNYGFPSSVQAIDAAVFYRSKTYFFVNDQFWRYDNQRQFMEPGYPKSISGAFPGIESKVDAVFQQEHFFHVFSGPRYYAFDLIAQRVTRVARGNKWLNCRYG
Chain of 72 kDa type IV collagenase (P08253 whole entry): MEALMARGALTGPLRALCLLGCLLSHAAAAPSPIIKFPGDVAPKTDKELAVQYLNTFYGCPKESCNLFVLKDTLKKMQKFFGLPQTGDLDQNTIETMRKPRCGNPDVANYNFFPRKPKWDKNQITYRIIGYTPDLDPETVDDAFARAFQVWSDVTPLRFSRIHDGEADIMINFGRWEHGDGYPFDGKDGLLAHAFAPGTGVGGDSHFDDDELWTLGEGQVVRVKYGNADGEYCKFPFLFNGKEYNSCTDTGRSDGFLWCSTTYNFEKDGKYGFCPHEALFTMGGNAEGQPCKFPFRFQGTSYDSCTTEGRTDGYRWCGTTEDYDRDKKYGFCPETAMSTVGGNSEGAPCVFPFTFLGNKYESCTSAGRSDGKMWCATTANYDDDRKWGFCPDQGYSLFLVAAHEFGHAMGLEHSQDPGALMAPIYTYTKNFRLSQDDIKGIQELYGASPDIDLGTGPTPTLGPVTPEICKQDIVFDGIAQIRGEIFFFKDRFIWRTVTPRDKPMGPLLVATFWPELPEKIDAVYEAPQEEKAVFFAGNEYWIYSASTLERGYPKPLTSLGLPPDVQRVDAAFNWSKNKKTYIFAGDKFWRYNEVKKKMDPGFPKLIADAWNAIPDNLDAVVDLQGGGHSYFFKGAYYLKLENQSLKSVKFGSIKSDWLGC

A word on the IC50: it is the point on the concentration scale where inhibition reaches its midpoint. A lower IC50 goes with higher potency. For `COc1ccc(S(=O)(=O)N(Cc2ccc(OCCOCCOCCOCCOCc3cn(CCOCCOCCOCCF)nn3)cc2)[C@@H](C(=O)NO)C(C)C)cc1`, the IC50 is 4 nM in data set [1], 5 nM in data set [2], 5 nM in data set [3] and 4 nM in data set [4].
With `COc1ccc(S(=O)(=O)N(Cc2cn([C@@H]3O[C@H](CO)[C@@H](O)[C@H](O)[C@H]3F)nn2)[C@@H](C(=O)NO)C(C)C)cc1`, the concentration for half-maximal inhibition (IC50) in data set [1] is 0.5 nM; in data set [2], 0.5 nM; in data set [3], 0.6 nM; in data set [4], 0.2 nM.
`COc1ccc(S(=O)(=O)N(Cc2cn(CCOS(=O)(=O)c3ccc(C)cc3)nn2)[C@@H](C(=O)NO)C(C)C)cc1`: the IC50 in data set [1] worked out at 5 nM; in data set [2] it was 8 nM; in data set [3], 7 nM; in data set [4], 107 nM.
`COc1ccc(S(=O)(=O)N(Cc2ccc(OCCOCCOCCOCCn3cc(COCCOCCOCCOCCOCCF)nn3)cc2)[C@@H](C(=O)NO)C(C)C)cc1`: the IC50 was determined as 1 nM in data set [1], 3 nM in data set [2], 3 nM in data set [3] and 4 nM in data set [4].
As to `COc1ccc(S(=O)(=O)N(Cc2ccc(OCCOCCOCCOCCOCc3cn([C@@H]4O[C@H](CO)[C@@H](O)[C@H](O)[C@H]4F)nn3)cc2)[C@@H](C(=O)NO)C(C)C)cc1`, the IC50 in data set [1] was 18 nM; in data set [2] it was 58 nM; in data set [3], 43 nM; in data set [4], 30 nM.
On the same counts, the results for `COc1ccc(S(=O)(=O)N(Cc2ccc(OCCOCCOCCOCCOCc3cn(CCF)nn3)cc2)[C@@H](C(=O)NO)C(C)C)cc1` are 6 nM, 0.2 nM, 0.6 nM and 2 nM.
For `COc1ccc(S(=O)(=O)N(Cc2cn(CCOCCOCCOCCOS(=O)(=O)c3ccc(C)cc3)nn2)[C@@H](C(=O)NO)C(C)C)cc1`, the IC50 is 0.02 nM in data set [1], 0.03 nM in data set [2], 0.06 nM in data set [3] and 0.07 nM in data set [4].
On the same counts, the results for `COc1ccc(S(=O)(=O)N(Cc2cn(CCOCCOCCOCCn3cc(CN([C@@H](C(=O)NO)C(C)C)S(=O)(=O)c4ccc(OC)cc4)nn3)nn2)[C@@H](C(=O)NO)C(C)C)cc1` are over 100000 nM, over 100000 nM, over 100000 nM and over 100000 nM.
With `COc1ccc(S(=O)(=O)N(Cc2cn(CCF)nn2)[C@@H](C(=O)NO)C(C)C)cc1`, the IC50 in data set [1] was determined as 0.006 nM; in data set [2] it was 0.02 nM; in data set [3] it was 0.03 nM; in data set [4], 0.13 nM.
In the case of `COc1ccc(S(=O)(=O)N(Cc2cn(CCOCCOCCOCCOc3cccnc3F)nn2)[C@@H](C(=O)NO)C(C)C)cc1`, the IC50 in data set [1] was 1 nM; in data set [2], 5 nM; in data set [3] it was 4 nM; in data set [4], 3 nM.
As for `COc1ccc(S(=O)(=O)N(Cc2cn(CCOCCOCCOCCN=[N+]=[N-])nn2)[C@@H](C(=O)NO)C(C)C)cc1`, the IC50 in data set [1] was determined as 6 nM; in data set [2] it was 9 nM; in data set [3], 0.9 nM; in data set [4], 1.2 nM.
The like results for `C#CCN([C@@H](C(=O)NO)C(C)C)S(=O)(=O)c1ccc(OC)cc1` were, in that order, 10 nM, 14 nM, 2 nM and 5 nM.
On the same counts, the results for `COc1ccc(S(=O)(=O)N(Cc2cn(CCOCCOCCOCCF)nn2)[C@@H](C(=O)NO)C(C)C)cc1` are 0.04 nM, 0.04 nM, 0.05 nM and 0.1 nM.
The like results for `C#CCOCCOCCOCCOCCOc1ccc(CN([C@@H](C(=O)NO)C(C)C)S(=O)(=O)c2ccc(OC)cc2)cc1` were, in that order, 0.09 nM, 0.11 nM, 0.37 nM and 0.35 nM.
The Tmax is the time at which the peak concentration occurs. Consider `CC(C)[C@H](C(=O)NO)N(Cc1ccccc1)S(=O)(=O)c1ccc(OCC[18F])cc1`, for which the Tmax in data set [5] is reported as 2.5 min; in data set [8], 1.5 min. Further, the figures for the t1/2 in data set [6] and in data set [7] were 7 min and 3 min, respectively.

The values are drawn from ChEMBL document CHEMBL2062426 (J Med Chem, 2012).
